Laboratory results as given in ChEMBL document CHEMBL4765235, “Discovery of N-[Bis(4-methoxyphenyl)methyl]-4-hydroxy-2-(pyridazin-3-yl)pyrimidine-5-carboxamide (MK-8617), an Orally Active Pan-Inhibitor of Hypoxia-Inducible Factor Prolyl Hydroxylase 1-3 (HIF PHD1-3) for the Treatment of Anemia” (J Med Chem, 2016).

Experiments:
[1] = Metabolic stability in monkey liver microsomes assessed as metabolic turnover at 10 uM measured after 60 mins in presence of NADPH; assay type: ADME, Macaca mulatta, Microsome; settings: rhesus monkey, read-out: Drug metabolism
How it was run: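 Tritiated compound incubated with rat or monkey liver microsomes supplemented with NADPH; metabolic turnover monitored.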

[2] = Volume of distribution at steady state in C57BL/6J mouse at 1 mg/kg, po or 0.5 mg/kg, iv; assay type: ADME, organism-based; settings: in vivo, read-out: Vdss
How it was run: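 C57BL/6J mice dosed 1 mg/kg po and 0.5 mg/kg iv, both in DMSO:PEG400:water (5:40:55, v/v/v).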

[3] = Cmax in Sprague-Dawley rat at 5 mg/kg, po administered as single dose measured at 6 hrs; assay type: ADME, organism-based; parameters: route oral, dose 5 mg/kg, time 6 hrs; settings: in vivo
[4] = In vivo inhibition of HIF-PHD2 in iv dosed C57BL/6 mouse assessed as minimum effective dose causing increase in serum erythropoietin levels measured after 4 hrs; assay type: functional; settings: C57BL/6, iv, read-out: MED
How it was run: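 Mouse pharmacodynamic EPO assay (MoPED). Compound dosed iv; serum EPO measured 4 hr after dosing and reported in pg/mL. Minimum effective dose is the lowest dose giving EPO elevation.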

[5] = Drug metabolism in monkey liver microsomes assessed as O-demethylated metabolite formation; assay type: ADME, Macaca mulatta, Microsome; settings: rhesus monkey

- metabolised at 1 h, 10 µM [1]: < 10%
- Vd [2]: 0.13 L/kg
- Cmax [3]: 14 µM
- Drug metabolism [5]: Metabolite_Detected
Structure (SMILES): COc1ccc(C(NC(=O)c2cnc(-c3cccnn3)nc2O)c2ccc(OC)cc2)cc1
- minimal effective dose [4]: 1.5 mg/kg
